According to paper PMC9476207 (ACS Omega, 2022):

Columns and labels:
Experiment in all cases: NCI-60 single-dose antiproliferative screen
Format in all cases: cell-based
SF-268 = conditions: Homo sapiens, SF-268, 48 h, read-out: growth percent
In short: (§1)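 NCI-60 protocol. Lines were grown in RPMI 1640 with 5% FBS and 2 mM L-glutamine, plated and incubated 24 h at 37 °C; time-zero plates were TCA-fixed. The test compound was dissolved in DMSO, diluted in medium with 50 μg/mL gentamicin and given once at a final 10^-5 M (DMSO control) for 48 h. Cells were fixed with cold TCA (1 h, 4 °C) and stained with 0.4% SRB in 1% acetic acid for 10 min. Dye was dissolved in 10 mM Trizma base and read at 515 nm. Growth percent was calculated from time-zero, test and control ODs.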

CAKI-1 = conditions: Homo sapiens, CAKI-1, 48 h, read-out: growth percent
In short: as §1

NCI-H522 = conditions: Homo sapiens, NCI-H522, 48 h, read-out: growth percent
In short: as §1

NCI-H460 = conditions: Homo sapiens, NCI-H460, 48 h, read-out: growth percent
In short: as §1

UACC-62 = conditions: Homo sapiens, UACC-62, 48 h, read-out: growth percent
In short: (§2)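 Cells grown in RPMI 1640 with 5% FBS and 2 mM L-glutamine, plated and held 24 h at 37 °C; time-zero plates TCA-fixed. DMSO stocks were diluted in gentamicin-containing medium to a final 10^-5 M, with a DMSO-only control. Exposure 48 h, 5% CO2. Adherent cells TCA-fixed 1 h at 4 °C, stained with 0.4% SRB, solubilised in 10 mM Trizma base, read at 515 nm. Growth percent derived from ODtzero, ODtest and ODctrl.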

MDA-MB-435 = conditions: Homo sapiens, MDA-MB-435, 48 h, read-out: growth percent
In short: as §1

SF-295 = conditions: Homo sapiens, SF-295, 48 h, read-out: growth percent
In short: as §1

MALME-3M = conditions: Homo sapiens, 48 h, read-out: growth percent
In short: as §1

SR = conditions: Homo sapiens, 48 h, read-out: growth percent
In short: as §2

HCT-15 = conditions: Homo sapiens, HCT-15, 48 h, read-out: growth percent
In short: as §1

MDA-MB-468 = conditions: Homo sapiens, MDA-MB-468, 48 h, read-out: growth percent
In short: as §1

OVCAR-4 = conditions: Homo sapiens, OVCAR-4, 48 h, read-out: growth percent
In short: as §1

OVCAR-3 = conditions: Homo sapiens, OVCAR-3, 48 h, read-out: growth percent
In short: as §1

UO-31 = conditions: Homo sapiens, UO-31, 48 h, read-out: growth percent
In short: as §2

NCI/ADR-RES = conditions: Homo sapiens, 48 h, read-out: growth percent
In short: as §1

HS 578T = conditions: Homo sapiens, 48 h, read-out: growth percent
In short: as §1

SK-MEL-5 = conditions: Homo sapiens, SK-MEL-5, 48 h, read-out: growth percent
In short: as §2

SN12C = conditions: Homo sapiens, 48 h, read-out: growth percent
In short: as §2

OVCAR-5 = conditions: Homo sapiens, OVCAR-5, 48 h, read-out: growth percent
In short: as §1

A549/ATCC = conditions: Homo sapiens, A549, 48 h, read-out: growth percent
In short: as §1

HOP-92 = conditions: Homo sapiens, HOP-92, 48 h, read-out: growth percent
In short: as §1

U251 = conditions: Homo sapiens, U-251, 48 h, read-out: growth percent
In short: as §2

RPMI-8226 = conditions: Homo sapiens, RPMI-8226, 48 h, read-out: growth percent
In short: as §1

KM12 = conditions: Homo sapiens, KM12, 48 h, read-out: growth percent
In short: as §1

K-562 = conditions: Homo sapiens, K562, 48 h, read-out: growth percent
In short: as §1

SK-OV-3 = conditions: Homo sapiens, SK-OV-3, 48 h, read-out: growth percent
In short: as §2

RXF 393 = conditions: Homo sapiens, RXF 393, 48 h, read-out: growth percent
In short: as §1

LOX IMVI = conditions: Homo sapiens, 48 h, read-out: growth percent
In short: as §1

MOLT-4 = conditions: Homo sapiens, MOLT-4, 48 h, read-out: growth percent
In short: as §1

SK-MEL-28 = conditions: Homo sapiens, SK-MEL-28, 48 h, read-out: growth percent
In short: as §2

SK-MEL-2 = conditions: Homo sapiens, SK-MEL-2, 48 h, read-out: growth percent
In short: as §2

HCC-2998 = conditions: Homo sapiens, HCC 2998, 48 h, read-out: growth percent
In short: as §1

NCI-H322M = conditions: Homo sapiens, 48 h, read-out: growth percent
In short: as §1

HOP-62 = conditions: Homo sapiens, HOP-62, 48 h, read-out: growth percent
In short: as §1

MDA-MB-231 ATCC = conditions: Homo sapiens, MDA-MB-231, 48 h, read-out: growth percent
In short: as §1

SW-620 = conditions: Homo sapiens, SW-620, 48 h, read-out: growth percent
In short: as §2

Compound: COc1cc(CNC(=O)CCCC/C=C/C(C)C)ccc1OCc1cn(-c2ccc(C)cc2)nn1 [14n, (E)-N-(3-Methoxy-4-((1-(p-tolyl)-1H-1,2,3-triazol-4-yl)methoxy)benzyl)-8-methylnon-6-enamide]
- activity at 10 µM (SF-268): 81.7%
- activity at 10 µM (CAKI-1): 88.5%
- activity at 10 µM (NCI-H522): 62.1%
- activity at 10 µM (NCI-H460): 93.2%
- activity at 10 µM (UACC-62): 70.2%
- activity at 10 µM (MDA-MB-435): 109%
- activity at 10 µM (SF-295): 98.9%
- activity at 10 µM (MALME-3M): 110%
- activity at 10 µM (SR): 75.5%
- activity at 10 µM (HCT-15): 104%
- activity at 10 µM (MDA-MB-468): 92.4%
- activity at 10 µM (OVCAR-4): 88.8%
- activity at 10 µM (OVCAR-3): 91.8%
- activity at 10 µM (UO-31): 75.8%
- activity at 10 µM (NCI/ADR-RES): 87.4%
- activity at 10 µM (HS 578T): 89.7%
- activity at 10 µM (SK-MEL-5): 86.8%
- activity at 10 µM (SN12C): 89.3%
- activity at 10 µM (OVCAR-5): 108%
- activity at 10 µM (A549/ATCC): 84%
- activity at 10 µM (HOP-92): 83.5%
- activity at 10 µM (U251): 81.7%
- activity at 10 µM (RPMI-8226): 74.1%
- activity at 10 µM (KM12): 96%
- activity at 10 µM (K-562): 80%
- activity at 10 µM (SK-OV-3): 94.4%
- activity at 10 µM (RXF 393): 102%
- activity at 10 µM (LOX IMVI): 85.1%
- activity at 10 µM (MOLT-4): 83.5%
- activity at 10 µM (SK-MEL-28): 114%
- activity at 10 µM (SK-MEL-2): 91.9%
- activity at 10 µM (HCC-2998): 108%
- activity at 10 µM (NCI-H322M): 89.4%
- activity at 10 µM (HOP-62): 86.4%
- activity at 10 µM (MDA-MB-231 ATCC): 72.2%
- activity at 10 µM (SW-620): 102%
